# How the values were obtained:
# [1] = tested on: Candida parapsilosis; assay: Anticandidal activity against Candida parapsilosis 64E after 24 hrs by spectrophotometry; format: functional; details: Lodderomyces parapsilosis
# [2] = tested on: Pichia kudriavzevii; assay: Anticandidal activity against Candida krusei ATCC 14243 after 24 hrs by spectrophotometry; format: functional; details: ATCC 14243, 24 h
# [3] = tested on: Nakaseomyces glabratus; assay: Anticandidal activity against Candida glabrata 70E after 24 hrs by spectrophotometry; format: functional
# [4] = tested on: Candida tropicalis; assay: Anticandidal activity against Candida tropicalis 86E after 24 hrs by spectrophotometry; format: functional
# [5] = tested on: Candida albicans; assay: Anticandidal activity against Candida albicans ATCC 60193 after 24 hrs by spectrophotometry; format: functional; details: ATCC 60193, 24 h
# [6] = tested on: Candida albicans; assay: Anticandidal activity against Candida albicans 53T after 24 hrs by spectrophotometry; format: functional
# [7] = tested on: Candida parapsilosis; assay: Anticandidal activity against Candida parapsilosis ATCC 34136 after 24 hrs by spectrophotometry; format: functional; details: Lodderomyces parapsilosis, ATCC 34136, 24 h
# [8] = tested on: Candida albicans; assay: Anticandidal activity against Candida albicans 4T after 24 hrs by spectrophotometry; format: functional
# [9] = tested on: Pichia kudriavzevii; assay: Anticandidal activity against Candida krusei 193T after 24 hrs by spectrophotometry; format: functional
# [10] = tested on: Candida parapsilosis; assay: Anticandidal activity against Candida parapsilosis 81E after 24 hrs by spectrophotometry; format: functional; details: Lodderomyces parapsilosis
# [11] = tested on: Candida albicans; assay: Anticandidal activity against Candida albicans 15T after 24 hrs by spectrophotometry; format: functional
# [12] = Therapeutic index, ratio of drug level reducing 50% viability of human lymphocytes at 25 degC to MIC50 for Candida sp.
# [13] = Cytotoxicity against human lymphocytes at 40 uM; format: cell-based; details: lymphocyte
# Procedure, shortened: (§1)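 Human lymphocytes exposed to compound at concentrations between 0 and 50 μM, at both 25 and 37 °C; read-out is percent cell viability.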
# [14] = tested on: Aspergillus niger; assay: Antifungal activity against Aspergillus niger isolated from patient nasal swab after 48 hrs by broth microdilution method; format: functional
# [15] = tested on: Aspergillus terreus; assay: Antifungal activity against Aspergillus terreus isolated from patient bronchoalveolar lavage fluid after 48 hrs by broth microdilution method; format: functional; details: Lung
# [16] = tested on: Aspergillus fumigatus; assay: Antifungal activity against Aspergillus fumigatus isolated from patient sputum after 48 hrs by broth microdilution method; format: functional
# [17] = tested on: Aspergillus versicolor; assay: Antifungal activity against Aspergillus versicolor isolated from patient skin after 48 hrs by broth microdilution method; format: functional
# [18] = tested on: Aspergillus fumigatus; assay: Antifungal activity against Aspergillus fumigatus isolated from patient bronchoalveolar lavage fluid after 48 hrs by broth microdilution method; format: functional; details: Lung
# [19] = tested on: Aspergillus flavus; assay: Antifungal activity against Aspergillus flavus isolated from patient sputum after 48 hrs by broth microdilution method; format: functional
# [20] = tested on: Aspergillus niger; assay: Antifungal activity against Aspergillus niger isolated from patient sputum after 48 hrs by broth microdilution method; format: functional
# [21] = Therapeutic index, ratio of drug level reducing 50% viability of human lymphocytes at 37 degC to MIC50 for Candida sp.
# Procedure, shortened: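 Index is the lymphocyte concentration giving 50% viability at 37 °C divided by MIC50 for each Candida species; lymphocytes were exposed to 0–50 μM.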
# [22] = tested on: Aspergillus versicolor; assay: Antifungal activity against Aspergillus versicolor isolated from patient sputum after 48 hrs by broth microdilution method; format: functional
# [23] = Cytotoxicity against human lymphocytes at 50 uM; format: cell-based; details: lymphocyte; procedure, shortened: as §1
# [24] = Cytotoxicity against human lymphocytes assessed as cell viability up to 30 uM; format: cell-based, Lymphocyte; details: read-out: Activity; procedure, shortened: as §1
structure (smiles),measurement,setting,value
N=C(N)NCCCCCCCCNCCCCCCCCNC(=N)NCC1CC1,MIC,[1],5 µM
same,MIC,[2],5 µM
same,MIC,[3],20 µM
same,MIC,[4],5 µM
same,MIC,[5],20 µM
same,MIC,[6],10 µM
same,MIC,[7],80 µM
same,MIC,[8],10 µM
same,MIC,[9],10 µM
same,MIC,[10],20 µM
same,MIC,[11],20 µM
CC(C)=CCNC(=N)NCCCCCCCCNCCCCCCCCNC(=N)N,MIC,[1],> 80 µM
same,MIC,[2],40 µM
same,MIC,[3],80 µM
same,MIC,[4],20 µM
same,MIC,[5],80 µM
same,MIC,[6],80 µM
same,MIC,[7],> 80 µM
same,MIC,[8],80 µM
same,MIC,[9],20 µM
same,MIC,[10],40 µM
same,MIC,[11],40 µM
CC(C)=CCNC(=N)NCCCCCCCCNCCCCCCCCNC(=N)NCC=C(C)C,MIC,[1],> 80 µM
same,MIC,[2],40 µM
same,MIC,[3],> 80 µM
same,MIC,[4],> 80 µM
same,MIC,[5],> 80 µM
same,MIC,[6],80 µM
same,MIC,[7],> 80 µM
same,MIC,[8],80 µM
same,MIC,[9],80 µM
same,MIC,[10],> 80 µM
same,MIC,[11],> 80 µM
CC(C)=CCNC(=N)NCCCCCCCCN1CCCCCCCCNC(=N)NC1=O,MIC,[1],> 80 µM
same,MIC,[2],10 µM
same,MIC,[3],80 µM
same,MIC,[4],20 µM
same,MIC,[5],40 µM
same,MIC,[6],20 µM
same,MIC,[7],> 80 µM
same,MIC,[8],20 µM
same,MIC,[9],20 µM
same,MIC,[10],40 µM
same,MIC,[11],20 µM
N=C(NCCCCCCCCN1CCCCCCCCNC(=N)NC1=O)NCc1ccccc1,MIC,[1],20 µM
same,MIC,[2],20 µM
same,MIC,[3],40 µM
same,MIC,[4],2.5 µM
same,MIC,[5],2.5 µM
same,MIC,[6],2.5 µM
same,MIC,[7],80 µM
same,MIC,[8],2.5 µM
same,MIC,[9],10 µM
same,MIC,[10],20 µM
same,MIC,[11],5 µM
N=C(N)NCCCCCCCCN(CCCCCCCCNC(=N)N)C(=N)N,MIC,[1],> 80 µM
same,MIC,[2],10 µM
same,MIC,[3],> 80 µM
same,MIC,[4],1.25 µM
same,MIC,[5],5 µM
same,MIC,[6],20 µM
same,MIC,[7],> 80 µM
same,MIC,[8],5 µM
same,MIC,[9],40 µM
same,MIC,[10],> 80 µM
same,MIC,[11],10 µM
C#CCNC(=N)NCCCCCCCCN1CCCCCCCCNC(=N)NC1=O,MIC,[1],40 µM
same,MIC,[2],80 µM
same,MIC,[3],80 µM
same,MIC,[4],5 µM
same,MIC,[5],2.5 µM
same,MIC,[6],5 µM
same,MIC,[7],40 µM
same,MIC,[8],80 µM
same,MIC,[9],40 µM
same,MIC,[10],80 µM
same,MIC,[11],2.5 µM
C=C(C)CNC(=N)NCCCCCCCCN1CCCCCCCCNC(=N)NC1=O,MIC,[1],> 80 µM
same,MIC,[2],40 µM
same,MIC,[3],80 µM
same,MIC,[4],40 µM
same,MIC,[5],20 µM
same,MIC,[6],40 µM
same,MIC,[7],> 80 µM
same,MIC,[8],40 µM
same,MIC,[9],80 µM
same,MIC,[10],> 80 µM
same,MIC,[11],20 µM
C/C=C/CNC(=N)NCCCCCCCCN1CCCCCCCCNC(=N)NC1=O,Ratio,[12],2.4
same,MIC,[1],5 µM
same,Activity,[13],78%
same,MIC,[2],5 µM
same,MIC,[14],18 µM
same,MIC,[3],20 µM
same,MIC,[4],1.25 µM
same,MIC,[5],2.5 µM
same,MIC,[6],2.5 µM
same,MIC,[15],73 µM
same,MIC,[16],73 µM
same,MIC,[7],5 µM
same,MIC,[8],1.25 µM
same,MIC,[17],4 µM
same,MIC,[18],36 µM
same,MIC,[19],36 µM
same,MIC,[20],18 µM
same,MIC,[9],5 µM
same,Ratio,[21],1.9
same,MIC,[22],18 µM
same,Activity,[23],43%
same,viability,[24],100%
same,MIC,[10],5 µM
same,MIC,[11],1.25 µM
C[C@@H]1[C@H](O)[C@@H](C)/C=C/C=C/C=C/C=C/C=C/C=C/C=C/[C@H](O[C@@H]2O[C@H](C)[C@@H](O)[C@H](N)[C@@H]2O)C[C@@H]2O[C@](O)(C[C@@H](O)C[C@@H](O)[C@H](O)CC[C@@H](O)C[C@@H](O)CC(=O)O[C@H]1C)C[C@H](O)[C@H]2C(=O)O [AMPHOTERICIN B],MIC,[14],0.135 µM
same,MIC,[15],1 µM
same,MIC,[16],0.135 µM
same,MIC,[17],0.135 µM
same,MIC,[18],0.27 µM
same,MIC,[19],2.1 µM
same,MIC,[20],0.27 µM
same,MIC,[22],0.54 µM
OC(Cn1cncn1)(Cn1cncn1)c1ccc(F)cc1F [FLUCONAZOLE],MIC,[1],32 µM
same,MIC,[2],209 µM
same,MIC,[3],209 µM
same,MIC,[4],52 µM
same,MIC,[5],0.8 µM
same,MIC,[6],418 µM
same,MIC,[7],6.5 µM
same,MIC,[8],209 µM
same,MIC,[9],418 µM
same,MIC,[10],13 µM
same,MIC,[11],209 µM
N=C(N)NCCCCCCCCNCCCCCCCCNC(=N)N [IMINOCTADIENE],MIC,[1],40 µM
same,MIC,[2],20 µM
same,MIC,[3],40 µM
same,MIC,[4],1.25 µM
same,MIC,[5],80 µM
same,MIC,[6],40 µM
same,MIC,[7],> 80 µM
same,MIC,[8],80 µM
same,MIC,[9],20 µM
same,MIC,[10],20 µM
same,MIC,[11],80 µM
CCC(C)n1ncn(-c2ccc(N3CCN(c4ccc(OCC5COC(Cn6cncn6)(c6ccc(Cl)cc6Cl)O5)cc4)CC3)cc2)c1=O (stereo not given) [ITRACONAZOLE],MIC,[14],0.35 µM
same,MIC,[15],0.35 µM
same,MIC,[16],0.35 µM
same,MIC,[17],0.35 µM
same,MIC,[18],0.04 µM
same,MIC,[19],0.04 µM
same,MIC,[20],0.35 µM
same,MIC,[22],0.02 µM

# Reference: ChEMBL document CHEMBL1154780, “Synthesis of new linear guanidines and macrocyclic amidinourea derivatives endowed with high antifungal activity against Candida spp. and Aspergillus spp” (J Med Chem, 2009)
